This note sets out measurements from the EternaBench riboswitch data.

In this data set the test system is MS2 coat protein. Briefly: apparent Kd, MS2 coat protein; higher = weaker binding; RNA-MaP array; FMN 200 µM where present. The gist of the method: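 On Illumina sequencing-chip clusters, designs were transcribed by stalled E. coli RNA polymerase and titrated with SNAP-549-labelled MS2 coat protein (0.7 or 1.5 nM, doubling to 3 µM), without and then with constant ligand, in 100 mM Tris-HCl pH 7.5, 80 mM KCl, 4 mM MgCl2, BSA, DTT, yeast tRNA and Tween-20. Apparent Kd is the median of filtered per-cluster curve fits to green signal normalised to red-channel RNA signal and control-cluster median Fmax.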

The mark [1] stands for this setting: designed as: OFF switch for flavin mononucleotide, no ligand.
Setting [2] is: ligand present: flavin mononucleotide, designed as: OFF switch for flavin mononucleotide.
The mark [3] stands for this setting: designed as: ON switch for flavin mononucleotide, no ligand.
[4] abbreviates: ligand present: flavin mononucleotide, designed as: ON switch for flavin mononucleotide.

What is called apparent Kd is a dissociation constant that holds for the conditions of the assay.

In the case of “CUGCUGGAGCUUUGCUUUAGUCGUACAUGAGGAUCACCCAUGUAGGAUAUGGUAGGCUAUGCUUACUAGAAGGAUAGAGUGGUC”, the “apparent Kd” value is 62.3 nM under setting [1] and 32.2 nM under setting [2].

For the sequence “GGGCUGUCAGGAUAUCCCGGGCCCGGGUAAAUUUGGGCCCGGGAGAAGGGACAUGAGGAUCACCCAUGUGGCCC”, the “apparent Kd” value runs as follows: under setting [1], 39.2 nM; under setting [2], 40.5 nM.

Regarding “GAGUGGUUGGGAGGAUAUGCAUUGUUAUUAAAUGCAGAAGGUUUUAACAUGAGGAUCACCCAUGUAGGACUAUUCCUGUGUUUC”, the “apparent Kd” value runs as follows: under setting [3], 17.4 nM; under setting [4], 14.6 nM.

For “GAUGCACAUGAGAAGGCGAUCAUGAAACAUGAUCGAGGAUAUCAUGUAAACAUGAGGAUCACCCAUGUAUGGGUAAAGUGCAUC”, the “apparent Kd” value by setting is: under setting [3], 446 nM; under setting [4], 32 nM.

“UAAUCGUUGCAGAAGGUUAUUAUUAUAUCGUGUCACUUAACAUGAGGAUCACCCAUGUUUUUGAUGAAGGAUAUGCAACGGUAG”: the “apparent Kd” value under setting [1] stood at 6.74 nM and the “apparent Kd” value under setting [2] was 6.83 nM.

Take “GACUCGCGCACAGGAUAUCCACGGAGCGGACGCGGAGAAGGGUGACAUGAGGAUCACCCAUGUACGUGAGUCUAGAUCACUUCC”: the “apparent Kd” value under setting [3] was 76.8 nM and the “apparent Kd” value under setting [4] amounted to 22.5 nM.

Consider “ACUGCAUAGUCAGGAUAUGCAAAAGCAGACUCAAAGAGUCUGAACAACACAUGAGGAUCACCCAUGUAGAAGGGACUGUGCAGU”, for which the “apparent Kd” value under setting [1] was 18.3 nM and the “apparent Kd” value under setting [2] amounted to 18 nM.

As to “AAGGAUAGAGGAUAUACAUAGAUACAGAUUCGUGUAGUCCUACAUGAGGAUCACCCAUGUAGAAGGCUAUCCUA”, the “apparent Kd” value was found to be 11.8 nM under setting [1] and 22.9 nM under setting [2].

Regarding “GCCGGGUAGGCAGGAUAUCCUCGCGCAAACACAUGAGGAUCACCCAUGUACACAAAACGUGAUAUGGAGAAGGGCCGACCCGCA”, the “apparent Kd” value reads like this: under setting [3], 26.6 nM; under setting [4], 5.28 nM.

For the sequence “AGUGUCAUCGAGAAGGCCUCAACAUGAGGAUCACCCAUGUUGUAAUAUGGGAGGAUAUCGAUGAUACAGCUACGUUUCGUAGCC”, the “apparent Kd” value by setting is: under setting [3], 19.5 nM; under setting [4], 5.91 nM.

Regarding “ACGACGAAAGUCGAACGAUGUAGCAGAAGGACAUGAGGAUCACCCAUGUCAGCUGUAACAGCCAUGUAGGAUAUGCUACAUCGC”, the “apparent Kd” value came to 4.38 nM under setting [1] and 5.45 nM under setting [2].

On to “UCCUGGCGAGGAUAUACAAUGUUUUUCGCGUGUUGUUGGGAACAUGAGGAUCACCCAUGUAGAAGGUGCUACUG”, for which the “apparent Kd” value is 409 nM under setting [1] and 286 nM under setting [2].

For “CGCAAGUAUACAUGAGGAUACAUGAGGAUCACCCAUGUUAUCAGAAGGUACUAUUAGAGAUAGAGUAAGGAUAUGAAAUUUGUG”, the “apparent Kd” value is, setting by setting: under setting [3], 7.88 nM; under setting [4], 17.3 nM.

Take “UCUUCACAUGAGGAUCACCCAUGUGAGGAUAUGGAUUCGCUGGCCGUAGCCAGUGGAUCCAGAAGGCGCAUGAU”: the “apparent Kd” value reads like this: under setting [1], 23.8 nM; under setting [2], 25 nM.

Regarding “UCGGCGCGAGGAUAUGCGGUUUGUGCUUUGGGCCCUCGCGUACAUGAGGAUCACCCAUGUAGAAGGCGCGCCGC”, the “apparent Kd” value was 192 nM under setting [1] and 212 nM under setting [2].

Consider “GGUGCGUAUGUGAGGAUAUGCUGGUCCUUGGAUCGGCAGAAGGCACAUGAGGAUCACCCAUGUGGUGUCGUACG”, for which the “apparent Kd” value was determined as 59.6 nM under setting [1] and 228 nM under setting [2].

On to “ACAUGAGGAUCACCCAUGUUAUCAGGGACUUCAAUUAUUUCUAGAAGGCUGUUUUCUUGUAAGUCAGAGGAUAUAGAAUUAAAU”, for which the “apparent Kd” value by setting is: under setting [1], 14 nM; under setting [2], 15.1 nM.

On to “UCCUGACAUGAGGAUCACCCAUGUAAUUCCUGCCGAGGAUAUGGGCAACAAAGCGGUUGGCCAGAAGGCGGACAGC”, for which the “apparent Kd” value runs as follows: under setting [3], 252 nM; under setting [4], 150 nM.

For the sequence “CUGCUUCCCAGUAUGGGUAUUUAUACAGAAGGCCAGACACAUGAGGAUCACCCAUGUCAAGUAAUGGAGGAUAUGUUAUUGUCG”, the “apparent Kd” value is 10.9 nM under setting [3] and 4.97 nM under setting [4].

Turning to “AUAUUACGAGGAUAUCGUUUUUAUCACAUGAGGAUCACCCAUGUAAUUUAUGUUUCGUUUCGAGAAGGCGUAAGUU”, the “apparent Kd” value was 19.8 nM under setting [1] and 22 nM under setting [2].

For the sequence “AAUAUAAAGAGCUGGUAAAACUCAACAUGAGGAUCACCCAUGUAGGAUAUCAGCACGAUAAGUGCUGAGAAGGACAUCCAGCUC”, the “apparent Kd” value was determined as 16.3 nM under setting [1] and 17.1 nM under setting [2].

With “CUGAUUAUACAAGGAUAUCUUUUGUUGUUUCGACUUACAUGAGGAUCACCCAUGUUAAUAUUUUUAGAGAAGGUGUAUUUUCAG”, the “apparent Kd” value is, setting by setting: under setting [3], 16.8 nM; under setting [4], 20.3 nM.

For “UAGAUUUAUGUAGGAUAUACAUUUUUUAUGUAUGUAGAAGGACAUGAGGAUCACCCAUGUAAAUAAAUAUUAAAUAUCAUAAUU”, the “apparent Kd” value is, setting by setting: under setting [1], 30.4 nM; under setting [2], 23.8 nM.

For “GGUGCGUUUGUGAGGAUAUGCUGGUCCUUGGUUCGGCAGAAGGCACAUGAGGAUCACCCAUGUGGUGUCGUCCC”, the “apparent Kd” value is 33 nM under setting [1] and 98.6 nM under setting [2].

“AAUCUAUUUAUGGGAUUACAAUAUGAGGAUAUCAUUCAUCUAUACAUGAGGAUCACCCAUGUUACUGAGAAGGCAUAUAUAAUA”: the “apparent Kd” value is, setting by setting: under setting [3], 14.1 nM; under setting [4], 9.85 nM.

For “AUACAUGAGGAUCACCCAUGUUACAUGGCCUUGAUAGAUUGUAGAAGGAUGUUAUUAUUUUUUUCAUAGGAUAUACUAUUUAGU”, the “apparent Kd” value by setting is: under setting [1], 120 nM; under setting [2], 105 nM.

On to “AAAUUGCUAGAGGAUAUCGGAUAGGAUCUAUCGCGAGAAGGUUGGACAUGAGGAUCACCCAUGUUCUGUUGGGA”, for which the “apparent Kd” value reads like this: under setting [1], 24.4 nM; under setting [2], 26.1 nM.

On to “UAAAUACAUGAGGAUCACCCAUGUGAGGAUAUCCGAUGAUUCGGAGAAAGGACCCGUUGGAGAAGGCAUAGGGC”, for which the “apparent Kd” value reads like this: under setting [1], 27.1 nM; under setting [2], 21 nM.

“UGUCGGAGCAGAGGAUAUUACAUGAGGAUCACCCAUGUAUGAACCAAUACCUGGAAACAGCAAUGUAAGAAGGCUGCUCCGACA”: the “apparent Kd” value came out at 12.5 nM under setting [1] and 141 nM under setting [2].

Regarding “UGCAUGCUAGGAUAUACGGGACAUUAGGGUUCGUCGUGUGGACAUGAGGAUCACCCAUGUAGAAGGAGCGUGCU”, the “apparent Kd” value under setting [1] was determined as 90 nM and the “apparent Kd” value under setting [2] is 345 nM.

With “GCCAGGAUGUGAGGAUAUGCUGAGGAUACUUCAGCAGAAGGCACAUGAGGAUCACCCAUGUACACUUAUCAUAAAUACCCUGGC”, the “apparent Kd” value is, setting by setting: under setting [1], 13.4 nM; under setting [2], 16.3 nM.

As for “UUUAUGGGACAGAAGGGCAUUUACAUGAGGAUCACCCAUGUUCAUCAUUGCAGGAUAUGUAUAACAUGAGGAUCACCUAUGUAC”, the “apparent Kd” value under setting [3] turned out to be 604 nM and the “apparent Kd” value under setting [4] is 106 nM.

Regarding “AAUAACAGAGGAUAUACUAUUUUAUGUGUUUAUUGUUUUAAACAUGAGGAUCACCCAUGUAGAAGGCUGAUUAA”, the “apparent Kd” value by setting is: under setting [1], 69.7 nM; under setting [2], 105 nM.

Consider “AGCAUGCUAGGAUAUACGAAACAUUAGGGUUCGUCGUAUGAACAUGAGGAUCACCCAUGUAGAAGGAGCGUGCA”, for which the “apparent Kd” value by setting is: under setting [1], 18 nM; under setting [2], 36.2 nM.

For the sequence “UAUACUUACGAAGGAUAUGGUUACAUGAGGAUCACCCAUGUAUGUAUGUUGAUCGUGUAUCUUAACCAGAAGGUCGUCACUAUA”, the “apparent Kd” value was found to be 44.9 nM under setting [1] and 56.5 nM under setting [2].

As to “CGAUAUAUGAAGGGCGAACGCGCACAUGAGGAUCACCCAUGUAGAAGGCGGUCCGCAACGCGGAUCGAGGAUAUAUAGUAUACG”, the “apparent Kd” value reads like this: under setting [1], 27.5 nM; under setting [2], 30.7 nM.

Consider “GUGGUCAGACAUGAGGAUCACCCAUGUGGAAUAAAUAAGGGACAGGAUAUUUAAUAUAGGAUAUAGAAGAAGGGUUGGUUGGUG”, for which the “apparent Kd” value is 106 nM under setting [3] and 138 nM under setting [4].

Take “UGCAUGCUAGGAUAUACGAAACAUUAGGGUUCGUCGUAUGAACAUGAGGAUCACCCAUGUAGAAGGAGCGUGCU”: the “apparent Kd” value under setting [1] worked out at 18.4 nM and the “apparent Kd” value under setting [2] was 34.3 nM.

For the sequence “GUAACAUGAGGAUCACCCAUGUAUAGAACGCUUAAUAGAUCUGAGGAUAUACUAGAAUUUACGUAGUAGAAGGCAGUGGGUACA”, the “apparent Kd” value is 35.9 nM under setting [3] and 26.9 nM under setting [4].

With “GCAGGUCGAGGAUAUACAUGAGGAUCACCCAUGUAGAUCAACCAGCGAUAGCUGGAAUGUAGAAGGUGACCUGC”, the “apparent Kd” value under setting [1] was 15.7 nM and the “apparent Kd” value under setting [2] was found to be 29.4 nM.

As for “UUUAAGUGAGGAUAUACGAAUAGUAAGUAAGUAUUACAGACGUAGAAGGCACAUGAGGAUCACCCAUGUAAAUA”, the “apparent Kd” value was found to be 30.1 nM under setting [1] and 28.2 nM under setting [2].

As to “AGAAACUACGAGAAGGACAUGAGGAUCACCCAUGUAACCACUUAGUGGAAUGUAGGAUAUCGUAGUUUCAGGAUCGUGAGAUCA”, the “apparent Kd” value under setting [1] was 6.91 nM and the “apparent Kd” value under setting [2] is 9.58 nM.

Regarding “UGCGUACAAGCGGACAUGAGGAUCACCCAUGUAGUCUUAUGCGAGGAUAUCGGGAAGGAGGAUUCCGAGAAGGUGCGGUGAGCC”, the “apparent Kd” value was 17.5 nM under setting [3] and 15.2 nM under setting [4].

Regarding “GAGUAGUUGAUAGGAUAUUGAUUGUUAUAGGAUCAAGAAGGAUCUAACAUGAGGAUCACCCAUGUAGGACUAUUCCUGUGUAUC”, the “apparent Kd” value under setting [3] was determined as 22.1 nM and the “apparent Kd” value under setting [4] came to 19.2 nM.

With “CAUUGCGGAGGAUAUAGGCCGUAAUACAUGAGGAUCACCCAUGUGCCGCUGUAUAAUUCCCUAGAAGGUUGCCAUC”, the “apparent Kd” value was determined as 15.4 nM under setting [1] and 15.7 nM under setting [2].

Take “GCACUGGAUGUAGGAUAUCAGGACGAUAAGUCCUGAGAAGGACAUGAGGAUCACCCAUGUGAAAAUUCCAGUGCAAAUAAUAUA”: the “apparent Kd” value reads like this: under setting [1], 13 nM; under setting [2], 19.1 nM.

Turning to “UCGAGUCAUGAGAAGGACUGAUGUUACAUGAGGAUCACCCAUGUCAUGGGUAGGAUAUCAUUGACACGGCCGUACCUCUCUUAC”, the “apparent Kd” value runs as follows: under setting [3], 355 nM; under setting [4], 78.2 nM.

As to “AUCAGCUCGUCAGGAUAUACGUCACUGCGUCGGCAGUGUGGUAAGAUCACAUGAGGAUCACCCAUGUAGAAGGGACGAGCUGAU”, the “apparent Kd” value under setting [1] was 14.4 nM and the “apparent Kd” value under setting [2] came to 280 nM.
